Laboratory results: ChEMBL document CHEMBL3808274, “Discovery and characterization of a novel series of N-phenylsulfonyl-1H-pyrrole picolinamides as positive allosteric modulators of the metabotropic glutamate receptor 4 (mGlu4)” (Bioorg Med Chem Lett, 2016)

Assays:
[1] = molecular target: T1, Metabotropic glutamate receptor 4 (Homo sapiens, UniProt Q14833); assay: Positive allosteric modulation of human mGlu4 receptor assessed as increase in glutamate-induced calcium mobilization at 30 uM relative to PHCCC; type: functional
T1 sequence (Q14833 whole entry): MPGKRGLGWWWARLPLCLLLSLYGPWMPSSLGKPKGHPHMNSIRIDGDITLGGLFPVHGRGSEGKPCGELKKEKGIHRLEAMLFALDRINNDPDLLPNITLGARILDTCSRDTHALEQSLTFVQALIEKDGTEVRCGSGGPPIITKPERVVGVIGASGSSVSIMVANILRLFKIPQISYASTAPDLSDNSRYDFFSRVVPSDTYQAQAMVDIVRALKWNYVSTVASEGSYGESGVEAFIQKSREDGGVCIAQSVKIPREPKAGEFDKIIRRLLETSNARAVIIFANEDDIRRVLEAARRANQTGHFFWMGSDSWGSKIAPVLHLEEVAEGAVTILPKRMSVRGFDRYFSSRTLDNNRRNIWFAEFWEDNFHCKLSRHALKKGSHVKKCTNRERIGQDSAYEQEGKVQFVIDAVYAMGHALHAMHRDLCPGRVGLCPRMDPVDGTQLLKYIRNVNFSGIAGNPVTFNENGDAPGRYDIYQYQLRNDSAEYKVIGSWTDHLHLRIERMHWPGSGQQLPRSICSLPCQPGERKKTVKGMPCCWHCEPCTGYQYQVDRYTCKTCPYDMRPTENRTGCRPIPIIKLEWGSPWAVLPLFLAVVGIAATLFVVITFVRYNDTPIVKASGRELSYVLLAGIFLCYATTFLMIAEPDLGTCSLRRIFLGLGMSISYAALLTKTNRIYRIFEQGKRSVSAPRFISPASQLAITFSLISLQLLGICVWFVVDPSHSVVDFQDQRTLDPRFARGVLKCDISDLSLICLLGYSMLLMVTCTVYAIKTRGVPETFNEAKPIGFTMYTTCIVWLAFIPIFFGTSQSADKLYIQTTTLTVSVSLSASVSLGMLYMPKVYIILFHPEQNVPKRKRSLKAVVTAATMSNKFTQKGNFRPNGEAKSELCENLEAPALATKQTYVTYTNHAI
In short: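 Calcium mobilization assay at human mGlu4; response amplitude with 30 µM test compound normalized to the standard PHCCC and expressed as %GluMax.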

[2] = molecular target: T1, Metabotropic glutamate receptor 4; assay: Positive allosteric modulation of human mGlu4 receptor assessed as increase in glutamate-induced calcium mobilization; type: functional
In short: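 Calcium mobilization assay in cells expressing human mGlu4; potentiation of the glutamate response measured; EC50 values are the average of n = 3.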

Plasma = assay: Fraction unbound in rat plasma by equilibrium dialysis method; type: ADME, cell-free
In short: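 Protein binding in rat plasma measured by equilibrium dialysis; fraction unbound (Fu) reported.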

[3] = Half life in rat at 1 mg/kg, iv; type: ADME, organism-based; conditions: in vivo
In short: (§1)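 Rat IV dosing at 1 mg/kg; plasma PK parameters (clearance, half-life, MRT, Vss, AUC) derived from plasma concentration-time profile.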

[4] = Plasma clearance in rat at 1 mg/kg, iv; type: ADME, organism-based; in short: as §1
[5] = Volume of distribution at steady state in rat at 1 mg/kg, iv; type: ADME, organism-based; conditions: in vivo, read-out: Vdss; in short: as §1
[6] = AUC in rat at 1 mg/kg, iv; type: ADME, organism-based; conditions: in vivo; in short: as §1
[7] = Mean residence time in rat at 1 mg/kg, iv; type: ADME, organism-based; conditions: in vivo; in short: as §1
[8] = Systemic plasma concentration in rat at 10 mg/kg, po incubated for 1 hr; type: ADME, organism-based
In short: (§2)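 Rats dosed orally at 10 mg/kg, either with vehicle or co-dosed with 1-aminobenzotriazole (ABT), a pan-irreversible cytochrome P450 inhibitor. At 1 h post-dose, systemic plasma, hepatic portal vein plasma and brain were sampled. Drug concentrations were measured in each matrix, and brain:plasma ratios were derived from these levels.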

[9] = Systemic plasma concentration in rat at 10 mg/kg, po coadministered with panirreversible P450 inhibitor ABT incubated for 1 hr; type: ADME, organism-based; in short: as §2
[10] = Drug level in rat brain at 10 mg/kg, po coadministered with panirreversible P450 inhibitor ABT incubated for 1 hr; type: ADME, organism-based; conditions: read-out: Drug uptake
In short: (§3)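 Rats dosed orally at 10 mg/kg, with vehicle or co-dosed with the pan-irreversible P450 inhibitor 1-aminobenzotriazole (ABT); samples taken at 1 h from systemic plasma, hepatic portal vein plasma and brain. Brain:plasma and systemic:HPV ratios are calculated from these concentrations.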

[11] = Ratio of drug level in rat brain to plasma at 10 mg/kg, po coadministered with panirreversible P450 inhibitor ABT incubated for 1 hr; type: ADME, organism-based; conditions: read-out: BPR; in short: as §2
[12] = Ratio of systemic plasma concentration to hepatic portal vein plasma concentration in rat at 10 mg/kg, po; type: ADME, organism-based; conditions: in vivo; in short: as §3
[13] = Drug level in rat brain at 10 mg/kg, po incubated for 1 hr; type: ADME, organism-based; conditions: read-out: Drug uptake; in short: as §3
[14] = Ratio of drug level in rat brain to plasma at 10 mg/kg, po incubated for 1 hr; type: ADME, organism-based; conditions: read-out: BPR; in short: as §3
[15] = Ratio of systemic plasma concentration to hepatic portal vein plasma concentration in rat at 10 mg/kg, po coadministered with panirreversible P450 inhibitor ABT; type: ADME, organism-based; conditions: in vivo; in short: as §3
[16] = Plasma concentration in rat hepatic portal vein at 10 mg/kg, po coadministered with panirreversible P450 inhibitor ABT incubated for 1 hr; type: ADME, organism-based; in short: as §3
[17] = Plasma concentration in rat hepatic portal vein at 10 mg/kg, po incubated for 1 hr; type: ADME, organism-based; in short: as §3

O=C(Nc1ccn(S(=O)(=O)Cc2ccc(C(F)(F)F)cc2)c1)c1ccccn1
%max [1]: 88.7%
EC50 [2]: 188 nM

O=C(Nc1ncc(S(=O)(=O)Cc2ccc(Cl)cc2F)s1)c1ccccn1
%max [1]: 35.1%
EC50 [2]: 83 nM

O=C(Nc1ccn(S(=O)(=O)Cc2ccc(Cl)cc2)c1)c1ccccn1
%max [1]: 140%
EC50 [2]: 398 nM

O=C(Nc1ccn(S(=O)(=O)Cc2cccc(F)c2)c1)c1ccccn1
%max [1]: 98.6%
EC50 [2]: 572 nM

O=C(Nc1ccn(S(=O)(=O)C(F)c2ccccc2F)c1)c1ccccn1 (stereo not drawn)
%max [1]: 71%
EC50 [2]: 1020 nM

Cc1nc(NC(=O)c2ccccn2)sc1S(=O)(=O)Cc1ccc(Cl)cc1F
%max [1]: 112%
EC50 [2]: 4140 nM

O=C(Nc1ccn(S(=O)(=O)c2ccc(Cl)cc2)c1)c1ccccn1
%max [1]: 103%
EC50 [2]: 1240 nM
Fu (Plasma): 0.004

O=C(Nc1ccn(S(=O)(=O)Cc2ccccc2Cl)c1)c1ccccn1
%max [1]: 119%
EC50 [2]: 174 nM

Cc1nc(NC(=O)c2ccccn2)sc1S(=O)(=O)Cc1ccccc1Cl
%max [1]: 94.8%
EC50 [2]: 448 nM

O=C(Nc1ccn(S(=O)(=O)Cc2ccc(F)cc2F)c1)c1ccccn1
%max [1]: 109%
EC50 [2]: 190 nM

CC(c1ccccc1)S(=O)(=O)n1ccc(NC(=O)c2ccccn2)c1 (stereo not drawn)
%max [1]: 59.6%
EC50 [2]: 2970 nM

O=C(Nc1cnn(S(=O)(=O)c2ccc(C(F)(F)F)cc2)c1)c1ccccn1
%max [1]: 35.3%
EC50 [2]: 242 nM

CCc1nc(NC(=O)c2ccccn2)sc1S(=O)(=O)Cc1ccc(Cl)cc1F
%max [1]: 120%
EC50 [2]: 217 nM

Cc1nc(NC(=O)c2ccccn2)sc1S(=O)(=O)Cc1ccc(F)cc1F
%max [1]: 93.5%
EC50 [2]: 547 nM

Cc1nc(NC(=O)c2ccccn2)sc1S(=O)(=O)Cc1c(F)cccc1F
%max [1]: 99.3%
EC50 [2]: 295 nM

O=C(Nc1ccn(S(=O)(=O)Cc2ccc(F)cc2Cl)c1)c1ccccn1
%max [1]: 122%
EC50 [2]: 84 nM

O=C(Nc1ccn(S(=O)(=O)C(F)(F)c2ccccc2F)c1)c1ccccn1
%max [1]: 33.5%
EC50 [2]: > 30000 nM

O=C(Nc1ccn(S(=O)(=O)c2ccc(Cl)cn2)c1)c1ccccn1
%max [1]: 83%
EC50 [2]: 344 nM

Cc1cccc(CS(=O)(=O)n2ccc(NC(=O)c3ccccn3)c2)c1
%max [1]: 112%
EC50 [2]: 4180 nM

Cc1cccc(S(=O)(=O)n2ccc(NC(=O)c3ccccn3)c2)c1
%max [1]: 84.8%
EC50 [2]: 104 nM
Fu (Plasma): 0.001

O=C(Nc1ccn(S(=O)(=O)Cc2ccccc2F)c1)c1ccccn1
%max [1]: 117%
EC50 [2]: 251 nM

Cc1ccc(S(=O)(=O)n2ccc(NC(=O)c3ccccn3)c2)cc1C
half-life [3]: 4.2 h
clearance [4]: 37.2 mL/min/kg
%max [1]: 80.3%
Vd [5]: 5.5 L/kg
AUC [6]: 448 ng·h/mL
EC50 [2]: 62 nM
MRT [7]: 2.48 h
Fu (Plasma): 0.012

O=C(Nc1ncc(S(=O)(=O)Cc2ccccc2Cl)s1)c1ccccn1
%max [1]: 30.6%
EC50 [2]: 189 nM

O=C(Nc1ccn(S(=O)(=O)c2ccc(C(F)(F)F)cc2)c1)c1ccccn1
%max [1]: 35.6%
EC50 [2]: 739 nM

Cc1cc(S(=O)(=O)n2ccc(NC(=O)c3ccccn3)c2)ccc1F
%max [1]: 98.9%
EC50 [2]: 268 nM

Cc1ccc(S(=O)(=O)n2ccc(NC(=O)c3ccccn3)c2)cc1
%max [1]: 88.8%
EC50 [2]: 122 nM
Fu (Plasma): 0.009

O=C(Nc1ccn(S(=O)(=O)c2ccc(F)cc2)c1)c1ccccn1
%max [1]: 78.8%
EC50 [2]: 740 nM

CCc1nc(NC(=O)c2ccccn2)sc1S(=O)(=O)Cc1c(F)cccc1F
%max [1]: 109%
EC50 [2]: 150 nM

O=C(Nc1ccn(S(=O)(=O)c2ccc(Cl)nc2)c1)c1ccccn1
%max [1]: 72.9%
EC50 [2]: 440 nM

Cc1cc(S(=O)(=O)n2ccc(NC(=O)c3ccccn3)c2)ccc1Cl
half-life [3]: 2.78 h
clearance [4]: 86.8 mL/min/kg
concentration at 1 h [8]: 7.4 ng/mL
%max [1]: 72.2%
concentration at 1 h [9]: 198 ng/mL
concentration at 1 h [10]: 176 ng/g
Kp at 1 h [11]: 1
Vd [5]: 7.4 L/kg
AUC [6]: 192 ng·h/mL
Ratio [12]: < 0.01
EC50 [2]: 163 nM
concentration at 1 h [13]: 8.1 ng/g
MRT [7]: 1.41 h
Kp at 1 h [14]: 1
Ratio [15]: 0.26
Fu (Plasma): 0.004
concentration at 1 h [16]: 764 ng/mL
concentration at 1 h [17]: 731 ng/mL

Cc1ccc(S(=O)(=O)n2cc(NC(=O)c3ccccn3)cn2)cc1C
%max [1]: 92.9%
EC50 [2]: 148 nM
Fu (Plasma): 0.005
